pEC50: −log10 of the molar value. “And” between values parts separate entries of the source, which are not always exact repeats. Equal entries are not always repeated.
Columns and labels:
Assay type in all cases: functional, cell-based
[1] = Proliferation of human (JN.24 cloned) V gamma-2 V delta-2 T cell
Procedure, shortened: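 JN.24 CD4+ clone, 1×10^5 cells/well, stimulated in duplicate or triplicate with half-log dilutions of antigen plus 1×10^5 CP.EBV B cells fixed with 0.05% glutaraldehyde (1:1). Supernatant removed at 18 h, then cultures pulsed with 1 µCi 3H-thymidine and harvested 16–18 h later; mean proliferation gives EC50.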

[2] = TNF-alpha release is determined to know human (JN.24 cloned) V gamma-2 V delta-2 T cell stimulation
Procedure, shortened: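 JN.24 CD4+ clone, 1×10^5 cells/well, cultured in duplicate or triplicate with half-log antigen dilutions and 1×10^5 glutaraldehyde-fixed (0.05%) CP.EBV B cells as APC (1:1). Supernatants collected after 18 h; TNF-α quantified by sandwich ELISA against a TNF-α standard curve; EC50 from dose response.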

[3] = TNF-alpha release is determined to know human (12g12 cloned) V gamma-2 V delta-2 T cell stimulation
Procedure, shortened: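 12G12 cells (1×10^5/well) cocultured 1:1 with glutaraldehyde-fixed Va2 transformed fibrosarcoma cells as APC and half-log antigen dilutions, in duplicate or triplicate. Supernatant taken at 18 h, TNF-α measured by sandwich ELISA against a standard curve; EC50 from dose response.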

[4] = Proliferation of human (12g12 cloned) V gamma-2 V delta-2 T cell
Procedure, shortened: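 Clone 12G12 at 1×10^5 cells/well with 1×10^5 fixed Va2 fibrosarcoma cells as APC (1:1), exposed in duplicate or triplicate to half-log antigen dilutions. After 18 h supernatant removal, 1 µCi 3H-thymidine pulse; harvest 16–18 h later; EC50 from mean proliferation.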

SMILES | pEC50 ([1]; Homo sapiens, T-cell) | pEC50 ([2]; Homo sapiens, T-cell) | pEC50 ([3]; Homo sapiens, T-cell) | pEC50 ([3]; t-cell) | pEC50 ([4]; Homo sapiens, T-cell) | pEC50 ([4]; t-cell) | pEC50 ([1]; t-cell) | pEC50 ([2]; t-cell)
O=P(O)(O)OP(=O)(O)OCC[C@@H](O)CBr | 5.92 | 6.30 |  |  |  |  |  | 
O=P(O)(O)OP(=O)(O)OCC[C@H](O)CBr | 5.40 | 5.70 |  |  |  |  |  | 
C[C@@](O)(CBr)CCOP(=O)(O)OP(=O)(O)O |  |  | 8.05 | 8.10 | 9.05 | 9.10 |  | 
C[C@@]1(CCOP(=O)(O)OP(=O)(O)O)CO1 |  |  |  | 8.89 and 8.43 | 9.00 | 9.00 | 8.85 and 8.51 and 8.89 | 
C[C@](O)(CBr)CCOP(=O)(O)OP(=O)(O)O | 6.77 |  | 8.30 | 8.40 |  | 8.85 and 9.30 | 6.92 and 6.96 and 7.07 | 
O=P(O)(O)OP(=O)(O)OCC[C@@H]1CO1 | < 4.00 | < 4.00 |  |  |  |  |  | 
O=P(O)(O)OP(=O)(O)OCC[C@H]1CO1 | < 4.00 | < 4.00 |  |  |  |  |  | 
CC1(CCOP(=O)(O)OP(=O)(O)O)CO1 (single isomer, unassigned) |  |  |  | 8.10 and 8.52 | 9.30 | 9.22 |  | 5.54 and 6.46 and 5.96
